Tests used:
[1] = organism: Homo sapiens; experiment: Stabilization of 5'Dabcyl/3'FAM labeled human telomeric sequence G-quadruplex DNA assessed as increase in melting temperature at 2.5 uM pretreated for 5 mins at 30 degreeC followed by 5 mins incubation at 95 degreeC by fluorescence assay
Outline: (§1)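 FRET melting in LiP buffer (10 mM LiOH, 50 mM KCl, pH 7.0 with H3PO4), ex 488 nm, em 520 nm. Samples were held 5 min at 30 °C, heated at 1 °C/min to 95 °C, held 5 min, then re-annealed. Tm came from first derivatives; ΔTm = shift with ligand at 2.5; at least three runs.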

[2] = Stabilization of 5'Dabcyl/3'FAM labeled duplex DNA (unknown origin) assessed as increase in melting temperature at 2.5 uM pretreated for 5 mins at 30 degreeC followed by 5 mins incubation at 95 degreeC by fluorescence assay; outline: as §1
[3] = test system: RPMI-8226; experiment: Growth inhibition of human RPMI8226 cells incubated for 48 hrs by sulforhodamine B assay; format: functional; conditions: RPMI-8226, 48 h
[4] = test system: SR; experiment: Growth inhibition of human SR cells incubated for 48 hrs by sulforhodamine B assay; format: functional
[5] = test system: HOP-92; experiment: Growth inhibition of human HOP92 cells incubated for 48 hrs by sulforhodamine B assay; format: functional; conditions: HOP-92, 48 h
[6] = test system: NCI-H226; experiment: Growth inhibition of human NCI-H226 cells incubated for 48 hrs by sulforhodamine B assay; format: functional; conditions: NCI-H226, 48 h
[7] = test system: NCI-H460; experiment: Growth inhibition of human NCI-H460 cells incubated for 48 hrs by sulforhodamine B assay; format: functional; conditions: NCI-H460, 48 h
[8] = test system: HCC 2998; experiment: Growth inhibition of human HCC2998 cells incubated for 48 hrs by sulforhodamine B assay; format: functional; conditions: HCC 2998, 48 h
[9] = test system: HCT-116; experiment: Growth inhibition of human HCT116 cells incubated for 48 hrs by sulforhodamine B assay; format: functional; conditions: HCT-116, 48 h
[10] = test system: SW-620; experiment: Growth inhibition of human SW620 cells incubated for 48 hrs by sulforhodamine B assay; format: functional; conditions: SW-620, 48 h
[11] = test system: SF-268; experiment: Growth inhibition of human SF268 cells incubated for 48 hrs by sulforhodamine B assay; format: functional; conditions: SF-268, 48 h
[12] = test system: SF-295; experiment: Growth inhibition of human SF295 cells incubated for 48 hrs by sulforhodamine B assay; format: functional; conditions: SF-295, 48 h
[13] = test system: SNB-75; experiment: Growth inhibition of human SNB75 cells incubated for 48 hrs by sulforhodamine B assay; format: functional; conditions: SNB-75, 48 h
[14] = test system: U-251; experiment: Growth inhibition of human U251 cells incubated for 48 hrs by sulforhodamine B assay; format: functional; conditions: U-251, 48 h
[15] = test system: LOX IMVI; experiment: Growth inhibition of human LOXIMVI cells incubated for 48 hrs by sulforhodamine B assay; format: functional
[16] = test system: M14; experiment: Growth inhibition of human M14 cells incubated for 48 hrs by sulforhodamine B assay; format: functional; conditions: M14, 48 h
[17] = test system: MDA-MB-435; experiment: Growth inhibition of human MDA-MB-435 cells incubated for 48 hrs by sulforhodamine B assay; format: functional; conditions: MDA-MB-435, 48 h
[18] = test system: SK-MEL-2; experiment: Growth inhibition of human SK-MEL-2 cells incubated for 48 hrs by sulforhodamine B assay; format: functional; conditions: SK-MEL-2, 48 h
[19] = test system: SK-MEL-28; experiment: Growth inhibition of human SK-MEL-28 cells incubated for 48 hrs by sulforhodamine B assay; format: functional; conditions: SK-MEL-28, 48 h
[20] = test system: UACC-257; experiment: Growth inhibition of human UACC257 cells incubated for 48 hrs by sulforhodamine B assay; format: functional; conditions: UACC-257, 48 h
[21] = test system: IGROV-1; experiment: Growth inhibition of human IGROV1 cells incubated for 48 hrs by sulforhodamine B assay; format: functional; conditions: IGROV-1, 48 h
[22] = test system: OVCAR-3; experiment: Growth inhibition of human OVCAR3 cells incubated for 48 hrs by sulforhodamine B assay; format: functional; conditions: OVCAR-3, 48 h
[23] = test system: OVCAR-4; experiment: Growth inhibition of human OVCAR4 cells incubated for 48 hrs by sulforhodamine B assay; format: functional; conditions: OVCAR-4, 48 h
[24] = test system: OVCAR-5; experiment: Growth inhibition of human OVCAR5 cells incubated for 48 hrs by sulforhodamine B assay; format: functional; conditions: OVCAR-5, 48 h
[25] = test system: OVCAR-8; experiment: Growth inhibition of human OVCAR8 cells incubated for 48 hrs by sulforhodamine B assay; format: functional; conditions: OVCAR-8, 48 h
[26] = test system: NCI/ADR-RES; experiment: Growth inhibition of human NCI-ADR-RES cells incubated for 48 hrs by sulforhodamine B assay; format: functional
[27] = test system: SK-OV-3; experiment: Growth inhibition of human SKOV3 cells incubated for 48 hrs by sulforhodamine B assay; format: functional; conditions: SK-OV-3, 48 h
[28] = test system: A498; experiment: Growth inhibition of human A498 cells incubated for 48 hrs by sulforhodamine B assay; format: functional; conditions: A498, 48 h
[29] = test system: ACHN; experiment: Growth inhibition of human ACHN cells incubated for 48 hrs by sulforhodamine B assay; format: functional
[30] = test system: CAKI-1; experiment: Growth inhibition of human Caki1 cells incubated for 48 hrs by sulforhodamine B assay; format: functional; conditions: CAKI-1, 48 h
[31] = test system: RXF 393; experiment: Growth inhibition of human RXF393 cells incubated for 48 hrs by sulforhodamine B assay; format: functional; conditions: RXF 393, 48 h
[32] = test system: SN12C; experiment: Growth inhibition of human SN12C cells incubated for 48 hrs by sulforhodamine B assay; format: functional
[33] = test system: TK-10; experiment: Growth inhibition of human TK10 cells incubated for 48 hrs by sulforhodamine B assay; format: functional; conditions: TK-10, 48 h
[34] = test system: UO-31; experiment: Growth inhibition of human UO31 cells incubated for 48 hrs by sulforhodamine B assay; format: functional; conditions: UO-31, 48 h
[35] = test system: PC-3; experiment: Growth inhibition of human PC3 cells incubated for 48 hrs by sulforhodamine B assay; format: functional; conditions: PC-3, 48 h
[36] = test system: DU-145; experiment: Growth inhibition of human DU145 cells incubated for 48 hrs by sulforhodamine B assay; format: functional; conditions: DU-145, 48 h
[37] = test system: MCF7; experiment: Growth inhibition of human MCF7 cells incubated for 48 hrs by sulforhodamine B assay; format: functional; conditions: MCF7, 48 h
[38] = test system: MDA-MB-231; experiment: Growth inhibition of human MDA-MB-231 cells incubated for 48 hrs by sulforhodamine B assay; format: functional; conditions: MDA-MB-231, 48 h
[39] = test system: Hs-578T; experiment: Growth inhibition of human Hs 578T cells incubated for 48 hrs by sulforhodamine B assay; format: functional
[40] = test system: BT-549; experiment: Growth inhibition of human BT549 cells incubated for 48 hrs by sulforhodamine B assay; format: functional; conditions: BT-549, 48 h
[41] = test system: T47D; experiment: Growth inhibition of human T47D cells incubated for 48 hrs by sulforhodamine B assay; format: functional
[42] = test system: MDA-MB-468; experiment: Growth inhibition of human MDA-MB-468 cells incubated for 48 hrs by sulforhodamine B assay; format: functional; conditions: MDA-MB-468, 48 h
[43] = test system: NCI-H322M; experiment: Growth inhibition of human NCI-H322M cells incubated for 48 hrs by sulforhodamine B assay; format: functional
[44] = test system: 786-0; experiment: Growth inhibition of human 786-0 cells incubated for 48 hrs by sulforhodamine B assay; format: functional; conditions: 786-0, 48 h

## COc1ccccc1CNCCCN1C(=O)c2ccc3c4c(ccc(c24)C1=O)C(=O)N(CCCNCCNCCCN)C3=O
[1]
  ΔTm: 22 °C
[2]
  ΔTm: 10.4 °C
[3]
  GI50: 10900 nM
[4]
  GI50: 898 nM
[5]
  GI50: 6700 nM
[6]
  GI50: 2990 nM
[7]
  GI50: 2080 nM
[8]
  GI50: 2250 nM
[9]
  GI50: 717 nM
[10]
  GI50: 1740 nM
[11]
  GI50: 2100 nM
[12]
  GI50: 2770 nM
[13]
  GI50: 3070 nM
[14]
  GI50: 1170 nM
[15]
  GI50: 2100 nM
[16]
  GI50: 2070 nM
[17]
  GI50: 2070 nM
[18]
  GI50: 2670 nM
[19]
  GI50: 3030 nM
[20]
  GI50: 2530 nM
[21]
  GI50: 3690 nM
[22]
  GI50: 2160 nM
[23]
  GI50: 466 nM
[24]
  GI50: 5240 nM
[25]
  GI50: 2080 nM
[26]
  GI50: 23100 nM
[27]
  GI50: 4040 nM
[28]
  GI50: 5010 nM
[29]
  GI50: 4450 nM
[30]
  GI50: 21700 nM
[31]
  GI50: 1650 nM
[32]
  GI50: 2090 nM
[33]
  GI50: 6650 nM
[34]
  GI50: 10800 nM
[35]
  GI50: 5910 nM
[36]
  GI50: 3650 nM
[37]
  GI50: 422 nM
[38]
  GI50: 2090 nM
[39]
  GI50: 5510 nM
[40]
  GI50: 2580 nM
[41]
  GI50: 1510 nM
[42]
  GI50: 456 nM

## CNCCCNCCCN1C(=O)c2ccc3c4c(ccc(c24)C1=O)C(=O)N(CCCNCc1ccccc1OC)C3=O
[1]
  ΔTm: 18 °C
[2]
  ΔTm: 9.5 °C
[3]
  GI50: 1640 nM
[4]
  GI50: 270 nM
[5]
  GI50: 2130 nM
[6]
  GI50: 1420 nM
[43]
  GI50: 2220 nM
[7]
  GI50: 429 nM
[8]
  GI50: 1930 nM
[9]
  GI50: 270 nM
[10]
  GI50: 365 nM
[11]
  GI50: 1030 nM
[12]
  GI50: 894 nM
[13]
  GI50: 1110 nM
[14]
  GI50: 1610 nM
[15]
  GI50: 1520 nM
[16]
  GI50: 1320 nM
[17]
  GI50: 1070 nM
[18]
  GI50: 1750 nM
[19]
  GI50: 1010 nM
[20]
  GI50: 1350 nM
[21]
  GI50: 1450 nM
[22]
  GI50: 1370 nM
[23]
  GI50: 641 nM
[24]
  GI50: 1250 nM
[25]
  GI50: 797 nM
[26]
  GI50: 12100 nM
[27]
  GI50: 2950 nM
[44]
  GI50: 1270 nM
[28]
  GI50: 1540 nM
[29]
  GI50: 500 nM
[31]
  GI50: 1890 nM
[32]
  GI50: 1460 nM
[33]
  GI50: 2580 nM
[34]
  GI50: 5880 nM
[35]
  GI50: 1600 nM
[36]
  GI50: 1050 nM
[37]
  GI50: 512 nM
[38]
  GI50: 2900 nM
[39]
  GI50: 3020 nM
[40]
  GI50: 5030 nM
[41]
  GI50: 1250 nM
[42]
  GI50: 1000 nM

## COc1ccccc1CNCCCN1C(=O)c2ccc3c4c(ccc(c24)C1=O)C(=O)N(CCCNCCCCN)C3=O
[1]
  ΔTm: 29 °C
[2]
  ΔTm: 12.2 °C
[3]
  GI50: 394 nM
[4]
  GI50: 76 nM
[5]
  GI50: 273 nM
[6]
  GI50: 808 nM
[7]
  GI50: 313 nM
[8]
  GI50: 149 nM
[9]
  GI50: 185 nM
[10]
  GI50: 155 nM
[11]
  GI50: 268 nM
[12]
  GI50: 448 nM
[13]
  GI50: 304 nM
[14]
  GI50: 173 nM
[15]
  GI50: 188 nM
[16]
  GI50: 343 nM
[17]
  GI50: 184 nM
[18]
  GI50: 223 nM
[19]
  GI50: 313 nM
[20]
  GI50: 163 nM
[21]
  GI50: 179 nM
[22]
  GI50: 293 nM
[23]
  GI50: 155 nM
[24]
  GI50: 944 nM
[25]
  GI50: 231 nM
[26]
  GI50: 366 nM
[27]
  GI50: 290 nM
[44]
  GI50: 616 nM
[28]
  GI50: 619 nM
[29]
  GI50: 535 nM
[30]
  GI50: 198 nM
[31]
  GI50: 582 nM
[32]
  GI50: 280 nM
[34]
  GI50: 1860 nM
[35]
  GI50: 230 nM
[36]
  GI50: 853 nM
[37]
  GI50: 185 nM
[38]
  GI50: 204 nM
[39]
  GI50: 1120 nM
[40]
  GI50: 1180 nM
[41]
  GI50: 215 nM
[42]
  GI50: 85 nM

From ChEMBL document CHEMBL4004831, “Naphthalene diimide-polyamine hybrids as antiproliferative agents: Focus on the architecture of the polyamine chains” (Eur J Med Chem, 2017)
